Experimental data collected from several papers.
Lines come from different studies, so protocols differ.
Target: Interleukin-1 receptor-associated kinase 1 (IRAK1, Homo sapiens, UniProt P51617)

Structure (SMILES) | read-out | action | method | tested at | quantity | result
CN(C)C1CCN(CC#Cc2nn(C3CCCC3)c3nc(NCc4ccccc4)ncc23)C1 (stereo not drawn) | enzyme activity | inhibitor | FRET | 10 µM | inhibition | 37%
CCN(CC)c1ccc(C2=NNC(=O)CC2C)cc1[N+](=O)[O-] (stereo not drawn) | enzyme activity | inhibitor | – | 10 µM | remaining activity | 89%
COc1cc(Nc2cnc(C#N)c(O[C@H](C)CN(C)C)n2)ncc1-c1cnn(C)c1 | enzyme activity | inhibitor | radiometric | 1 µM | remaining activity | 17%
CN(C)CC#Cc1ccc(OCCCc2sc(N3CCc4cccc(C(=O)Nc5nc6ccccc6s5)c4C3)nc2C(=O)O)c(F)c1 | cell-free assay | – | competition with immobilised ligand | 1 µM | remaining binding | 100%
Cc1ccc(NC(=O)c2ccc(C)c(C(F)(F)F)c2)cc1C#Cc1nn(C2CCC(O)CC2)c2ncnc(N)c12 (stereo not drawn) | cell-free assay | – | – | 10 µM | remaining signal | 30%
O=C1NC(=O)c2cc(Nc3ccc(F)cc3)c(Nc3ccc(F)cc3)cc21 | cell-free assay | – | – | 0.5 µM | remaining signal | 88.5%
Cc1nc(N2CC[C@@H](O)C2)ncc1-c1cc(C(F)(F)F)cc2[nH]ncc12 | binding | – | competition with immobilised ligand | 1 µM | remaining binding | 100%
Nc1ncnc2occ(-c3ccc(NC(=O)Nc4cc(C(F)(F)F)ccc4F)cc3)c12 | cell-free assay | inhibitor | – | 20 µM | remaining signal | 0.85%
CC(=O)N1CCC(c2ccc(C(=O)NC(=N)N)cc2C(F)(F)F)CC1 | cell-free assay | – | competition with immobilised ligand | 1 µM | remaining binding | 100%
CNC(=O)c1cc(Oc2ccc(NC(=O)Nc3ccc(Cl)c(C(F)(F)F)c3)cc2)ccn1 | enzyme activity | inhibitor | – | 10 µM | inhibition | 60%
O=C(Nc1cnn(-c2csc(C(=O)NC3COC3)c2)c1)Nc1c(F)cccc1Cl | enzyme activity | inhibitor | – | 5 µM | remaining activity | 107%
CCOC(=O)c1cc2cc(-c3cc(C(=O)NCc4ccc(C(=O)O)cc4)nn3C)ccc2[nH]1 | cell-free assay | – | competition with immobilised ligand | 0.1 µM | remaining binding | 85%
CCCCNc1ncc2c(-c3ccc(F)cc3)nn(C[C@H]3CC[C@H](N)CC3)c2n1 | target engagement in cells | inhibitor | chemoproteomics | 20 mM | inhibition | 51.5%
COc1cc(/C=C/C(=O)CC(=O)/C=C/c2ccc(O)c(OC)c2)ccc1O | enzyme activity | inhibitor | – | 1 µM | activity vs control | 97%
CCN(CC)CCNC(=O)c1c(C)[nH]c(/C=C2\C(=O)Nc3ccc(F)cc32)c1C | enzyme activity | inhibitor | – | 0.3 µM | inhibition | 31%
c1ccc(N2CCN(Cc3nc4ccccc4[nH]3)CC2)nc1 | binding | – | competition with immobilised ligand | 1 µM | remaining binding | 100%
Cc1ccc(C(=O)NCc2ccsc2)cc1C#Cc1cn(C(C)C)c2ncnc(N)c12 | enzyme activity | inhibitor | – | 1 µM | activity vs control | 86%
O=C(NC[C@@H]1[C@H]2CN(C(=O)OCc3cc(C(F)(F)F)cc(C(F)(F)F)c3)C[C@@H]12)c1ccc2[nH]nnc2c1 | cell-free assay | – | competition with immobilised ligand | 1 µM | remaining binding | 98%
Cc1ccc(C(=O)Nc2ccc(CN3CCN(C)CC3)c(C(F)(F)F)c2)cc1C#Cc1cnc2cccnn12 | enzyme activity | inhibitor | – | 23.5 nM | remaining activity | 54%
COc1cc2nccc(Oc3ccc(NC(=O)c4c5n(n(-c6ccc(F)cc6)c4=O)CCCC5)cc3)c2cc1OC | enzyme activity | inhibitor | – | 0.1 µM | inhibition | -7%
COc1cc(-c2cc(-c3ccc(N4CCNCC4)cc3)cnc2C)cc(OC)c1OC | enzyme activity | inhibitor | – | 1 µM | inhibition | 1%
